Measurements: ChEMBL document CHEMBL1153456, “Synthesis and opioid receptor activity of indolopropellanes” (Bioorg Med Chem Lett, 2009)

Columns and labels:
[1] = molecular target: T1, Delta-type opioid receptor (Homo sapiens, UniProt P41143); test: Displacement of [3H]naltrindole from human delta opioid receptor expressed in CHO cells; format: cell-based
Method in brief: (§1)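 Binding was run on CHO membranes at 0.5 mg protein per sample, incubated at 25 °C in 50 mM Tris–HCl pH 7.5 with the receptor-specific radioligand and 12 compound concentrations. Naloxone defined nonspecific binding. Values are means ± SEM from three experiments, each run in triplicate.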

[2] = molecular target: T2, Mu-type opioid receptor (Homo sapiens, UniProt P35372); test: Displacement of [3H]DAMGO from human mu opioid receptor expressed in CHO cells; format: cell-based; method in brief: as §1
[3] = molecular target: T3, Kappa-type opioid receptor (Homo sapiens, UniProt P41145); test: Displacement of [3H]U50488 from human kappa opioid receptor expressed in CHO cells; format: cell-based; method in brief: as §1
[4] = molecular target: T2, Mu-type opioid receptor; test: Agonist activity at human mu opioid receptor expressed in CHO cells assessed as stimulation of [35S]GTPgammaS binding by scintillation counting; format: functional, cell-based
Method in brief: (§2)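 CHO cell membranes expressing the opioid receptor were incubated with varying concentrations of compound in the presence of 0.8 nM [35S]GTPγS. EC50 and Emax were derived from the concentration–response data. Values are means from three experiments, each run in triplicate.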

[5] = molecular target: T3, Kappa-type opioid receptor; test: Agonist activity at human kappa opioid receptor expressed in CHO cells assessed as stimulation of [35S]GTPgammaS binding by scintillation counting; format: functional, cell-based; method in brief: as §2
[6] = molecular target: T1, Delta-type opioid receptor; test: Agonist activity at human delta opioid receptor expressed in CHO cells assessed as stimulation of [35S]GTPgammaS binding by scintillation counting; format: functional, cell-based; method in brief: as §2
[7] = molecular target: Delta-type opioid receptor (Rattus norvegicus, UniProt P33533); test: Displacement of [3H]p-Cl-DPDPE from rat delta opioid receptor expressed in rat C6 cells
Chain of Delta-type opioid receptor (Rattus norvegicus, UniProt P33533) (P33533 whole entry): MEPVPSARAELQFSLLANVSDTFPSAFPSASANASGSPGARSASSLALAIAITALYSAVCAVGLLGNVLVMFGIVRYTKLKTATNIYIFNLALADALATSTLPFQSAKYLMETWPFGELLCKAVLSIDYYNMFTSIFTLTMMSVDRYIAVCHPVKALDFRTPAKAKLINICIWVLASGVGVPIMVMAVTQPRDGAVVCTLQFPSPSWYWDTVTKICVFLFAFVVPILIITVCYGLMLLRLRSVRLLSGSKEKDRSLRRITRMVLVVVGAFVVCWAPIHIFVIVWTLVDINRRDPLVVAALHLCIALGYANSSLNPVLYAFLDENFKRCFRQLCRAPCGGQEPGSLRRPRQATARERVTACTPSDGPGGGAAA

T2 sequence (P35372 whole entry): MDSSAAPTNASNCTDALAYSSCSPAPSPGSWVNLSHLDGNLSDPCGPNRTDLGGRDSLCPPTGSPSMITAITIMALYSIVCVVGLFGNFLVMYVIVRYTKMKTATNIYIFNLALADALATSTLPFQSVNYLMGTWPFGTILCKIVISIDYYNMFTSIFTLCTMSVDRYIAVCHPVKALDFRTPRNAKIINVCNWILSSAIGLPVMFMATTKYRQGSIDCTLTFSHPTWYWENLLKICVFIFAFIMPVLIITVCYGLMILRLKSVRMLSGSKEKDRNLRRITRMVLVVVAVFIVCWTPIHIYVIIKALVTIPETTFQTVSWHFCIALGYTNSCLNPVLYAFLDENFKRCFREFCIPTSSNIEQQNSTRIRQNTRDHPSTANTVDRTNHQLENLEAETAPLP
T3 sequence (P41145 whole entry): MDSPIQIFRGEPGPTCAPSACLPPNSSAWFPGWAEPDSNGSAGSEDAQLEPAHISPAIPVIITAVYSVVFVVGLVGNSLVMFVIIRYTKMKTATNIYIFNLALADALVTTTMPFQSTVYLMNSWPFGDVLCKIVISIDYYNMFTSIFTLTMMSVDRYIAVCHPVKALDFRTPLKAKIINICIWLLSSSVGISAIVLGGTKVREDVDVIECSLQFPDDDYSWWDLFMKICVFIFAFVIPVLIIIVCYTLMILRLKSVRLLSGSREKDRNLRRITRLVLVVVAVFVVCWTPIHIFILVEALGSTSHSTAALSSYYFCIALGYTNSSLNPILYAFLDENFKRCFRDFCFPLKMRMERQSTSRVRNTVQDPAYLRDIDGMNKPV
T1 sequence (P41143 whole entry): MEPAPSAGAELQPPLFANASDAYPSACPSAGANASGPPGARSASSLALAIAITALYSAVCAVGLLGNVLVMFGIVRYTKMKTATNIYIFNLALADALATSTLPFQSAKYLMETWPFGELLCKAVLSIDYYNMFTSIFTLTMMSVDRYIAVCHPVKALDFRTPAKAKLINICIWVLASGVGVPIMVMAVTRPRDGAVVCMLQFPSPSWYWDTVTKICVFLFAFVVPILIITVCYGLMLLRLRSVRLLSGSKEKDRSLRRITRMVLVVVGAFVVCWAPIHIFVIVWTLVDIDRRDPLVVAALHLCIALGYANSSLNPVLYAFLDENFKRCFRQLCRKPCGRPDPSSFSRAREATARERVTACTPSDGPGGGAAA

Row | Compound | Ki [1] | Ki [2] | Ki [3] | EC50 [4] | Emax [4] | EC50 [5] | Emax [5] | EC50 [6] | Emax [6] | Ki [7]
1 | COc1ccc2c(c1)[C@]13CCN(CC4CC4)C[C@@]1(C2)Cc1c([nH]c2ccccc12)C3 | 6.65 µM | 1.42 µM | 2.55 µM | – | – | – | – | – | – | –
2 | COc1c(O)ccc2c1[C@]13CCN(C)[C@H](C2)[C@]1(O)Cc1c([nH]c2ccccc12)C3 | 0.0045 µM | 0.474 µM | – | – | – | – | – | – | – | –
3 | Cn1c2c(c3ccccc31)C[C@@]13Cc4ccc(O)cc4[C@@]1(CCN(CC1CC1)C3)C2 | 1.79 µM | 0.469 µM | 1.52 µM | – | – | – | – | – | – | –
4 | COc1ccc2c(c1)[C@]13CCN(C)C[C@@]1(C2)Cc1c([nH]c2ccccc12)C3 | 0.765 µM | 1.82 µM | 5.12 µM | – | – | – | – | – | – | –
5 | Oc1ccc2c(c1)[C@]13CCN(CC4CC4)C[C@@]1(C2)Cc1c([nH]c2ccccc12)C3 | 2.55 µM | 0.523 µM | 0.704 µM | 0.033 µM | 88.6% | 0.0671 µM | 79.9% | 0.01 µM | 91.4% | –
6 | COc1ccc2c(c1O)[C@]13CCN(C)[C@H](C2)[C@]1(O)Cc1c([nH]c2ccccc12)C3 | 0.0218 µM | 1.85 µM | 3.16 µM | – | – | – | – | – | – | –
7 | Oc1ccc2c3c1O[C@H]1c4[nH]c5ccccc5c4C[C@@]4(O)[C@@H](C2)N(CC2CC2)CC[C@]314 [NALTRINDOLE] | – | – | – | – | – | – | – | – | – | 0.0002 µM
8 | COc1ccc2c(c1)[C@]13CCN(C)C[C@@]1(C2)Cc1c(n(C)c2ccccc12)C3 | > 10 µM | 0.713 µM | 3.81 µM | – | – | – | – | – | – | –
9 | CN1CC[C@]23Cc4[nH]c5ccccc5c4C[C@]2(Cc2ccc(O)cc23)C1 | 1.12 µM | 0.104 µM | 1.19 µM | – | – | – | – | – | – | –
10 | CN1CC[C@]23Cc4c(c5ccccc5n4C)C[C@]2(Cc2ccc(O)cc23)C1 | 0.268 µM | 0.0402 µM | 1.12 µM | 0.174 µM | 95.7% | 0.0621 µM | 76.2% | 0.065 µM | 77.3% | –
